Measurements from ChEMBL document CHEMBL5120943, “Discovery of Novel Pyrazolopyrimidines as Potent, Selective, and Orally Bioavailable Inhibitors of ALK2” (ACS Med Chem Lett, 2022).

What was measured:
Activin receptor type-1 [1] = biological target: T1, Activin receptor type-1 (Homo sapiens, UniProt Q04771); assay: Inhibition of human recombinant N-terminal GST tagged ALK2 (147 to end residues) expressed in baculovirus infected in Sf9 cells assessed as loss of peptide phosphorylation activity using peptide substrate in presence of ATP and measured after 3 hrs by HTRF assay
T1 sequence (Q04771 whole entry): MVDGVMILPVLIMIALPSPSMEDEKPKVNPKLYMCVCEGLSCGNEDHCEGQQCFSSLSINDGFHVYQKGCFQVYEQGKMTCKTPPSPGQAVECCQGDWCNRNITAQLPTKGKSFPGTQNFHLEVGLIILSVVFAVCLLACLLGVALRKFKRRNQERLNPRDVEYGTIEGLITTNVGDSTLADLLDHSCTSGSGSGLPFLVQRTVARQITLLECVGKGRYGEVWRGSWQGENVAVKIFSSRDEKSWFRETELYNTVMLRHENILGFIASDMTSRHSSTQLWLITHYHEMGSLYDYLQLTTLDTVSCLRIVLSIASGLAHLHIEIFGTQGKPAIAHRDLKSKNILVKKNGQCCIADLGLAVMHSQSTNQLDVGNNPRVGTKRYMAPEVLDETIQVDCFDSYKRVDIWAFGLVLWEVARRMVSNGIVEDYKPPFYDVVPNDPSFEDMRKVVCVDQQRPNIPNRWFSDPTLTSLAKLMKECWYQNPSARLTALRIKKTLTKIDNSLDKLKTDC
How it was run: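 HTRF activity assay measuring loss of ALK2 phosphorylation of a peptide substrate. IC50 values were determined.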

Activin receptor type-1 [2] = biological target: T1, Activin receptor type-1; assay: Inhibition of ALK2 in human HeLa cells assessed as reduction in BMP-7 induced SMAD1 phosphorylation incubated for 1 hr followed BMP-7 stimulation for 30 mins by HTRF assay; assay type: cell-based
How it was run: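 HeLa cells were stimulated with BMP7. Inhibition of BMP7-induced SMAD1 phosphorylation was read by HTRF and an IC50 was derived.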

[3] = Volume of distribution at steady state in Sprague-Dawley rat at 3 mg/kg, po or 1 mg/kg, iv measured upto 24 hrs post dose by LC/MS/MS analysis; assay type: ADME, organism-based; conditions: in vivo
[4] = Cmax in Sprague-Dawley rat at 3 mg/kg, po measured upto 24 hrs post dose by LC/MS/MS analysis; assay type: ADME, organism-based; parameters: dose 3 mg/kg, time < 24 hrs, route po; conditions: in vivo
[5] = Half life in Sprague-Dawley rat at 3 mg/kg, po or 1 mg/kg, iv measured upto 24 hrs post dose by LC/MS/MS analysis; assay type: ADME, organism-based; conditions: in vivo
Hepcidin = biological target: T2, Hepcidin (Homo sapiens, UniProt P81172); assay: Inhibition of Hepcidin in human Huh-7 cells assessed as inhibition of BMP-7 induced hepcidin production incubated for 16 to 24 hrs by ELISA method; assay type: cell-based
T2 sequence (P81172 whole entry): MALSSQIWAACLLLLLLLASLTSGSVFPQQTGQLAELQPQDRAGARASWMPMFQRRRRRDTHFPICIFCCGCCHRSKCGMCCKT
How it was run: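 Huh7 liver cells were stimulated with BMP7. Inhibition of secreted hepcidin was measured and an IC50 was derived.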

[6] = Metabolic stability in human liver microsomes assessed as intrinsic clearance at 1uM and measured upto 30 mins in presence of NADPH by LC/MS analysis; assay type: ADME, Microsome; conditions: read-out: CLH (converted)
[7] = Protein binding in human plasma assessed as free fraction measured after 2 hrs by LC-MS/MS analysis; assay type: ADME, cell-free
[8] = AUC infinity in Sprague-Dawley rat at 3 mg/kg, po measured upto 24 hrs post dose by LC/MS/MS analysis; assay type: ADME, organism-based; parameters: time < 24 hrs, dose 3 mg/kg, route po; conditions: in vivo
[9] = Oral bioavailability in Sprague-Dawley rat at 3 mg/kg measured upto 24 hrs post dose by LC/MS/MS analysis; assay type: ADME, organism-based; conditions: in vivo

SMILES	IC50 (Activin receptor type-1 [1])	IC50 (Activin receptor type-1 [2])	other results
CC(C)C(=O)N1C[C@@H](C)N(c2ncc3[nH]nc(-c4ccc(N5CCN[C@H](C)C5)nc4)c3n2)[C@@H](C)C1	8 nM	661 nM	–
C[C@@H]1CN(c2ccc(-c3n[nH]c4cnc(N5[C@H](C)CNC[C@@H]5C)nc34)cn2)CCN1	793 nM	–	–
C[C@@H]1CN(c2ccc(-c3n[nH]c4cnc(N5[C@H](C)CN(C(=O)N6CCCC6)C[C@@H]5C)nc34)cn2)CCN1	–	–	Vdss [3]: 9.2 L/kg; Cmax [4]: 151 nM; half-life [5]: 3.8 h; IC50 (Hepcidin): 28 nM; CLint scaled at 1 µM [6]: 18.3 mL/min/kg; fraction unbound at 2 h [7]: 0.043; AUC(0-inf) [8]: 0.669 µM·h; bioavailability [9]: 46%
C[C@@H]1CN(c2ccc(-c3n[nH]c4cnc(N5[C@H](C)COC[C@@H]5C)nc34)cn2)CCN1	23 nM	245 nM	–

Now from value to compound, other results behind:

IC50 (Activin receptor type-1 [1])	IC50 (Activin receptor type-1 [2])	SMILES	other results
95 nM	> 3000 nM	C[C@@H]1CN(c2ccc(-c3n[nH]c4ccc(N5CCCCC5)nc34)cn2)CCN1	–
8.1 nM	–	CC1CCCCN1c1ncc2[nH]nc(-c3ccc(N4CCN[C@H](C)C4)nc3)c2n1 (some centres undefined)	–
2.5 nM	384 nM	C[C@@H]1CN(c2ccc(-c3n[nH]c4cnc(N5[C@H](C)CCC[C@@H]5C)nc34)cn2)CCN1	–
77 nM	–	C[C@@H]1CN(c2ccc(-c3n[nH]c4cnc(N5CCCCC5)cc34)cn2)CCN1	–
